Among the data in ChEMBL document CHEMBL1155472, “Versatile synthesis of new cytotoxic agents structurally related to hemiasterlins” (Bioorg Med Chem Lett, 2010) are IC50, Activity and inhibition values, retold here.

Activity calls are given as the source filed them. The rule behind the calls is not given here.

The nature of experiment [1]: Cytotoxicity against human UCI101 cells after 2 days by Alamar blue staining. The experiment is classed as functional, cell-based. Particulars: UCI101, 48 h. The procedure, abridged:
(§1)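 UCI-101 human ovarian cancer cells and N1–S1 rat hepatoma cells were exposed to a range of concentrations for 2 days. Growth suppression was read by Alamar blue staining, with each concentration run in triplicate, and plotted against concentration.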
A general note: Resazurin is reduced to fluorescent resorufin, in cell work by metabolically active cells.

Experiment [2] can be described thus: Cytotoxicity against rat N1S1 cells after 2 days by Alamar blue staining. The experiment is classed as functional, cell-based. Particulars: N1-S1, 48 h. The procedure, abridged: as §1
A further experiment relates to UCI101. Kind of experiment: Cytotoxicity against human UCI101 cells at 1 mM after 2 days by Alamar blue staining. It is filed as functional, cell-based. The procedure, abridged:
as §1

Another experiment has as its system N1S1. Kind of experiment: Cytotoxicity against rat N1S1 cells at 1 mM after 2 days by Alamar blue staining. It is filed as functional, cell-based. The procedure, abridged:
as §1

The nature of experiment [3]: Inhibition of tubulin polymerization at 5 uM. The procedure, abridged:
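Tubulin polymerization was run with a commercial polymerization assay kit, and polymerization curves were recorded over time. Colchicine and paclitaxel were run alongside as reference controls.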

Experiment [4] is described as follows: Cell cycle arrest in human UCI101 cells assessed as accumulation at G2 phase at 20 nM after 16 hrs using ethidium bromide staining by FACS analysis. It is filed as functional, cell-based.
Experiment [5] in a line: Cell cycle arrest in human UCI101 cells assessed as accumulation at G2 phase at 10 nM after 16 hrs using ethidium bromide staining by FACS analysis. The experiment is classed as functional, cell-based.
Experiment [6] can be described thus: Cell cycle arrest in human UCI101 cells assessed as accumulation at G2 phase at 25 nM after 16 hrs using ethidium bromide staining by FACS analysis. It is filed as functional, cell-based.

The term IC50 denotes the concentration needed to halve the response being measured. Read a high IC50 as weaker potency in that assay. Consider `C/C(=C\[C@H](C(C)C)N(C)C(=O)[C@@H](NC(=O)C(C)NC(C)(C)c1ccc2ccccc2c1)C(C)(C)C)C(=O)O` (stereo partly drawn), for which the IC50 in experiment [1] and in experiment [2] was 0.2 µM in each case.
For `C/C(=C\[C@H](C(C)C)N(C)C(=O)[C@@H](NC(=O)C(C)NC1CCCCC1)C(C)(C)C)C(=O)O` (mixture of isomers), the Activity entry in the experiment on UCI101 and in the experiment on N1S1 was “Not toxic” in each case.
`C/C(=C\[C@H](C(C)C)N(C)C(=O)[C@@H](NC(=O)[C@@H](C)NC(C)(C)c1ccccc1)C(C)C)C(=O)O` returned an IC50 in experiment [1] of 0.02 µM. Also, the inhibition entry in experiment [3] was “Active”. Also, the Activity in experiment [4] turned out to be 11%; in experiment [5], 4.7%; in experiment [6], 12%.
`C/C(=C\[C@H](C(C)C)N(C)C(=O)[C@@H](NC(=O)[C@H](C)NC(C)(C)c1ccccc1)C(C)(C)C)C(=O)O`: the IC50 in experiment [1] and in experiment [2] was 0.2 µM each time.
Turning to `CC(NC(C)(C)c1ccccc1)C(=O)N[C@H](C(=O)N(C)c1cccc(C(=O)O)c1)C(C)C` (stereo partly drawn), the Activity result in the experiment with UCI101 and in the experiment on N1S1 was “Not toxic” each time.
`C/C(=C\[C@H](C(C)C)N(C)C(=O)[C@@H](NC(=O)[C@@H](C)NC(C)(C)c1ccccc1)C(C)(C)C)C(=O)O`: the outcome in experiment [3], in experiment [4], in experiment [5] and in experiment [6] was Active. In addition, inhibition in experiment [2] was half-maximal at 0.02 µM (IC50).
